Measurements of several laboratories.
Protocols differ between the studies behind these lines.
Target: Sodium-dependent noradrenaline transporter (SLC6A2, Homo sapiens, UniProt P23975)

| Structure (SMILES) | assay | setting | endpoint | result |
| --- | --- | --- | --- | --- |
| C=CCN1CC[C@]23c4c5ccc(O)c4O[C@H]2C(=O)CC[C@]3(O)[C@H]1C5 | ligand displacement, radioligand |  | Ki | > 7.1 µM |
| COc1cc(C(=O)N2CC[C@@H](O)[C@@H](N)C2)cc2nc(-c3cc4ccccc4n3CC3CC3)n(C)c12 | transporter uptake, inhibitor |  | IC50 | 20 µM |
| CCCC[C@@H](NC(=O)[C@@H](N)Cc1ccc(O)cc1)C(=O)NCC(=O)N[C@@H](Cc1ccc(F)cc1)C(=O)N(C)CCC[C@@]1(c2ccc(F)cc2)OCc2cc(C#N)ccc21 | ligand displacement, radioligand |  | Ki | 2.4 µM |
| CNC(C)(C)C(=O)c1ccccc1 | calcium signal, agonist, fluorescence |  | EC50 | 0.153 µM |
| C[C@@H](NC(=O)[C@@H](N)Cc1ccc(O)cc1)C(=O)NCC(=O)N[C@@H](Cc1ccccc1)C(=O)N(C)CCC[C@@]1(c2ccc(F)cc2)OCc2cc(C#N)ccc21 | ligand displacement, radioligand |  | Ki | 0.75 µM |
| CNc1nc(C#Cc2ccc(Cl)s2)nc2c1ncn2[C@@H]1O[C@H](C(=O)OC)[C@@H](O)[C@H]1O | ligand displacement, radioligand | cell membranes | Ki | > 10 µM |
| C[C@H](N)Cn1ncc2ccc3c(c21)CCCO3 | ligand displacement, radioligand |  | Ki | > 100 µM |
| CN[C@@H](C)C(=O)c1ccccc1 | calcium signal, agonist, fluorescence |  | EC50 | 0.121 µM |
| CNc1nc(C#Cc2ccc(Br)s2)nc2c1ncn2[C@H]1[C@H](O)[C@H](O)[C@]2(C(=O)OC)C[C@H]12 | ligand displacement, radioligand | cell membranes | Ki | > 10 µM |
